{"source": "paper PMC6218153", "about": "(Journal of Alzheimer's Disease Reports, 2018)", "assay": "PK study in plasma and CSF after single IV, SC or IN dose", "assay_type": "in vivo, rat", "procedure,_shortened": "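Cannulated rats (jugular vein, intracisternal; n = 6/route) received a single dose in PBS: IV or SC ~11 mg/kg over 1 min, or IN ~5.5 mg/kg, 10 μL per nostril at 6-min intervals over 18 min. K2EDTA plasma was taken pre-dose to 165 min and CSF pre-dose to 150/180 min. LC/MS/MS (ESI+, 1007.55 > 876.35) with noncompartmental PK; CL = Dose/AUC. CSF ratio = dose-normalised CSF AUC relative to IV.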", "key": {"[1]": {"conditions": "rat, in vivo, 5.5 mg/kg, IN 5.5 mg/kg, CSF"}, "[2]": {"conditions": "rat, in vivo, inhaled or intranasal, 5.5 mg/kg, IN 5.5 mg/kg, plasma"}, "[3]": {"conditions": "rat, in vivo, sc, 11 mg/kg, SC 11 mg/kg, CSF"}, "[4]": {"conditions": "rat, in vivo, sc, 11 mg/kg, SC 11 mg/kg, plasma"}}, "note": "Where no end group is shown, it is not given here.", "data": [{"sequence": "DEEEDEEL [P8, DEEEDEEL]", "values": [{"measurement": "P8 concentration in plasma", "setting": "IV 11.0 mg/kg single dose, 110 min, Rat 1", "result": 93.1, "unit": "ng/mL"}, {"measurement": "P8 concentration in plasma", "setting": "IV 11.0 mg/kg single dose, 110 min, Rat 2", "result": 36.4, "unit": "ng/mL"}, {"measurement": "P8 concentration in plasma", "setting": "IV 11.0 mg/kg single dose, 110 min, Rat 3", "result": 39.8, "unit": "ng/mL"}, {"measurement": "P8 concentration in plasma", "setting": "IV 11.0 mg/kg single dose, 130 min, Rat 1", "result": 42.0, "unit": "ng/mL"}, {"measurement": "P8 concentration in plasma", "setting": "IV 11.0 mg/kg single dose, 130 min, Rat 2", "result": 18.3, "unit": "ng/mL"}, {"measurement": "P8 concentration in plasma", "setting": "IV 11.0 mg/kg single dose, 130 min, Rat 3", "result": 20.7, "unit": "ng/mL"}, {"measurement": "P8 concentration in CSF", "setting": "IV 11.0 mg/kg single dose, 150 min, Rat 1", "result": 4.88, "unit": "ng/mL"}, {"measurement": "P8 concentration in CSF", "setting": "IV 11.0 mg/kg single dose, 150 min, Rat 2", "result": 4.30, "unit": "ng/mL"}, {"measurement": "P8 concentration in CSF", "setting": "IV 11.0 mg/kg single dose, 150 min, Rat 3", "result": 3.57, "unit": "ng/mL"}, {"measurement": "P8 concentration in plasma", "setting": "IV 11.0 mg/kg single dose, 165 min, Rat 1", "result": 18.9, "unit": "ng/mL"}, {"measurement": "P8 concentration in plasma", "setting": "IV 11.0 mg/kg single dose, 165 min, Rat 3", "result": 9.72, "unit": "ng/mL"}, {"measurement": "P8 concentration in CSF", "setting": "IV 11.0 mg/kg single dose, 180 min, Rat 1", "result": 4.11, "unit": "ng/mL"}, {"measurement": "P8 concentration in CSF", "setting": "IV 11.0 mg/kg single dose, 180 min, Rat 3", "result": 1.06, "unit": "ng/mL"}, {"measurement": "P8 concentration in CSF", "setting": "SC 11.0 mg/kg single dose, 10 min, Rat 1", "result": 7.06, "unit": "ng/mL"}, {"measurement": "P8 concentration in CSF", "setting": "SC 11.0 mg/kg single dose, 10 min, Rat 2", "result": 22.6, "unit": "ng/mL"}, {"measurement": "P8 concentration in CSF", "setting": "SC 11.0 mg/kg single dose, 10 min, Rat 3", "result": 1.75, "unit": "ng/mL"}, {"measurement": "P8 concentration in CSF", "setting": "SC 11.0 mg/kg single dose, 30 min, Rat 1", "result": 25.2, "unit": "ng/mL"}, {"measurement": "P8 concentration in CSF", "setting": "SC 11.0 mg/kg single dose, 30 min, Rat 2", "result": 12.8, "unit": "ng/mL"}, {"measurement": "P8 concentration in CSF", "setting": "SC 11.0 mg/kg single dose, 30 min, Rat 3", "result": 8.03, "unit": "ng/mL"}, {"measurement": "P8 concentration in CSF", "setting": "SC 11.0 mg/kg single dose, 60 min, Rat 1", "result": 26.5, "unit": "ng/mL"}, {"measurement": "P8 concentration in CSF", "setting": "SC 11.0 mg/kg single dose, 60 min, Rat 2", "result": 17.1, "unit": "ng/mL"}, {"measurement": "P8 concentration in CSF", "setting": "SC 11.0 mg/kg single dose, 60 min, Rat 3", "result": 10.3, "unit": "ng/mL"}, {"measurement": "P8 concentration in plasma", "setting": "SC 11.0 mg/kg single dose, 70 min, Rat 2", "result": "4,150 ng/mL"}, {"measurement": "P8 concentration in plasma", "setting": "SC 11.0 mg/kg single dose, 70 min, Rat 3", "result": "1,220 ng/mL"}, {"measurement": "P8 concentration in plasma", "setting": "SC 11.0 mg/kg single dose, 90 min, Rat 1", "result": "2,600 ng/mL"}, {"measurement": "P8 concentration in plasma", "setting": "SC 11.0 mg/kg single dose, 90 min, Rat 2", "result": "3,570 ng/mL"}, {"measurement": "P8 concentration in plasma", "setting": "SC 11.0 mg/kg single dose, 90 min, Rat 3", "result": 908, "unit": "ng/mL"}, {"measurement": "P8 concentration in CSF", "setting": "SC 11.0 mg/kg single dose, 100 min, Rat 1", "result": 21.6, "unit": "ng/mL"}, {"measurement": "P8 concentration in CSF", "setting": "SC 11.0 mg/kg single dose, 100 min, Rat 2", "result": 16.3, "unit": "ng/mL"}, {"measurement": "P8 concentration in CSF", "setting": "SC 11.0 mg/kg single dose, 100 min, Rat 3", "result": 8.31, "unit": "ng/mL"}, {"measurement": "P8 concentration in plasma", "setting": "SC 11.0 mg/kg single dose, 110 min, Rat 1", "result": "2,120 ng/mL"}, {"measurement": "P8 concentration in plasma", "setting": "SC 11.0 mg/kg single dose, 110 min, Rat 2", "result": "2,410 ng/mL"}, {"measurement": "P8 concentration in plasma", "setting": "SC 11.0 mg/kg single dose, 110 min, Rat 3", "result": 804, "unit": "ng/mL"}, {"measurement": "P8 concentration in plasma", "setting": "SC 11.0 mg/kg single dose, 130 min, Rat 1", "result": "1,870 ng/mL"}, {"measurement": "P8 concentration in plasma", "setting": "SC 11.0 mg/kg single dose, 130 min, Rat 2", "result": "3,030 ng/mL"}, {"measurement": "P8 concentration in plasma", "setting": "SC 11.0 mg/kg single dose, 130 min, Rat 3", "result": 619, "unit": "ng/mL"}, {"measurement": "P8 concentration in CSF", "setting": "SC 11.0 mg/kg single dose, 150 min, Rat 1", "result": 11.8, "unit": "ng/mL"}, {"measurement": "P8 concentration in CSF", "setting": "SC 11.0 mg/kg single dose, 150 min, Rat 2", "result": 10.7, "unit": "ng/mL"}, {"measurement": "P8 concentration in CSF", "setting": "SC 11.0 mg/kg single dose, 150 min, Rat 3", "result": 5.71, "unit": "ng/mL"}, {"measurement": "P8 concentration in plasma", "setting": "SC 11.0 mg/kg single dose, 165 min, Rat 1", "result": "1,010 ng/mL"}, {"measurement": "P8 concentration in plasma", "setting": "SC 11.0 mg/kg single dose, 165 min, Rat 2", "result": "1,600 ng/mL"}, {"measurement": "P8 concentration in plasma", "setting": "SC 11.0 mg/kg single dose, 165 min, Rat 3", "result": 356, "unit": "ng/mL"}, {"measurement": "mean plasma exposure, SC relative to IN, corrected for dose", "setting": "rat", "result": 25, "unit": "fold"}, {"measurement": "percent of dose absorbed, SC relative to IN", "setting": "rat", "result": 25, "unit": "fold"}, {"measurement": "ratio or relative % F across the blood-brain barrier, % of the plasma concentrations", "setting": "rat", "result": "< 1", "unit": "%"}, {"measurement": "CSF Ratio (dose normalized CSF AUC of route / of IV dose)", "setting": "rat, IN 5.5 mg/kg", "result": "0.10±0.092"}, {"measurement": "Plasma: CSF Ratio (AUC)", "setting": "rat, IN 5.5 mg/kg", "result": "0.041±0.041"}, {"measurement": "Plasma: CSF Ratio (Cmax)", "setting": "rat, IN 5.5 mg/kg", "result": "0.064±0.093"}, {"measurement": "Tmax", "setting": "rat, IN 5.5 mg/kg, CSF", "result": "27 ± 29", "unit": "min"}, {"measurement": "CSF exposure as % of plasma exposure", "setting": "rat, IV", "result": "about 0.5%"}, {"measurement": "Plasma: CSF Ratio (AUC)", "setting": "rat, IV 11 mg/kg", "result": "0.0052±0.0015"}, {"measurement": "peak CSF Cmax", "setting": "rat, IV 11 mg/kg, CSF, at the 10-min time point (first time point)", "result": 65.6, "unit": "ng/mL"}, {"measurement": "t1/2", "setting": "rat, IV 11 mg/kg, plasma, terminal, 11 mg/kg", "result": "21.9 ± 8.18", "unit": "min"}, {"measurement": "clearance as share of hepatic liver blood flow", "setting": "rat, IV, based on a 70 mL/min/kg estimate", "result": "about 25%"}, {"measurement": "CSF exposure as % of plasma exposure", "setting": "rat, SC", "result": "about 0.5%"}, {"measurement": "CSF Ratio (dose normalized CSF AUC of route / of IV dose)", "setting": "rat, SC 11 mg/kg", "result": "0.72±0.29"}, {"measurement": "Plasma: CSF Ratio (AUC)", "setting": "rat, SC 11 mg/kg", "result": "0.0055±0.00054"}, {"measurement": "Plasma: CSF Ratio (Cmax)", "setting": "rat, SC 11 mg/kg", "result": "0.0037±0.0005"}, {"measurement": "AUC", "setting": "[1]", "result": 5.5, "unit": "ng·h/mL"}, {"measurement": "Cmax", "setting": "[1]", "result": "12.4 ± 17.7", "unit": "ng/mL"}, {"measurement": "Tmax", "setting": "rat, in vivo, 5.5 mg/kg, Tmax, IN 5.5 mg/kg, CSF", "result": 26.7, "unit": "min"}, {"measurement": "bioavailability", "setting": "rat, in vivo, inhaled or intranasal, 5.5 mg/kg", "result": "2.8 ± 0.88", "unit": "%"}, {"measurement": "AUC", "setting": "[2]", "result": 146, "unit": "ng·h/mL"}, {"measurement": "Cmax", "setting": "[2]", "result": "197 ± 62.7", "unit": "ng/mL"}, {"measurement": "Tmax", "setting": "rat, in vivo, inhaled or intranasal, 5.5 mg/kg, Tmax, IN 5.5 mg/kg, plasma", "result": 5, "unit": "min"}, {"measurement": "Vd", "setting": "rat, in vivo, iv, 11 mg/kg", "result": "0.546 ± 0.306", "unit": "L/kg"}, {"measurement": "clearance", "setting": "rat, in vivo, iv, 11 mg/kg", "result": "17.6 ± 5.65", "unit": "mL/min/kg"}, {"measurement": "AUC", "setting": "rat, in vivo, iv, 11 mg/kg, IV 11 mg/kg, CSF", "result": 54.5, "unit": "ng·h/mL"}, {"measurement": "AUC", "setting": "rat, in vivo, iv, 11 mg/kg, IV 11 mg/kg, plasma", "result": 11300, "unit": "ng·h/mL"}, {"measurement": "half-life", "setting": "rat, in vivo, iv, 11 mg/kg, t1/2, rat, IV 11 mg/kg, plasma, terminal", "result": "22 ± 8.2", "unit": "min"}, {"measurement": "bioavailability", "setting": "rat, in vivo, sc, 11 mg/kg", "result": "65 ± 21", "unit": "%"}, {"measurement": "AUC", "setting": "[3]", "result": 39.7, "unit": "ng·h/mL"}, {"measurement": "AUC", "setting": "[4]", "result": 7380, "unit": "ng·h/mL"}, {"measurement": "Cmax", "setting": "[3]", "result": "19.8 ± 8.46", "unit": "ng/mL"}, {"measurement": "Cmax", "setting": "[4]", "result": 5390, "unit": "ng/mL"}, {"measurement": "Tmax", "setting": "rat, in vivo, sc, 11 mg/kg, Tmax, SC 11 mg/kg, CSF", "result": 43, "unit": "min"}, {"measurement": "Tmax", "setting": "rat, in vivo, sc, 11 mg/kg, Tmax, SC 11 mg/kg, plasma", "result": 25, "unit": "min"}]}]}
